Laboratory results as given in PubChem BioAssay AID522 (The Scripps Research Institute Molecular Screening Center, 2006).
Out of some 65,000 compounds screened, about 1,200 (1.8%) were called active. The sample holds actives, similar compounds and a random draw of the others, so the mix is not that of the screen. A number with no mark means an inactive call.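 Rule for the calls: active = activation above the mean activation of all tested compounds plus 3 SD (cut at about 50% in these data); inactive = the rest.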

target: Steroidogenic factor 1 (Homo sapiens) (UniProt Q13285); assay: SF-1 ligand-binding domain transactivation enhancers – cell-based, CHO-K1, Gal4-SF-1 LBD, luciferase luminescence, primary screen (AID 522); details: CHO-K1 Gal4-SF-1 LBD luciferase reporter; at 10 µM; hits give high values; % increase over DMSO SF-1-specific signal
How it was run: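 Test system: CHO-K1 cells co-transfected with Gal4 DBD–human SF-1 LBD, 5xGal4 luciferase reporter. Quantity: 4,000 cells per well. Compound: 10 µM only. Incubation: compound added 1 h post-seeding, 20 h exposure at 37 °C, 5% CO2. Detection: SteadyLite luciferase luminescence. Replication: one test per compound.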

Steroidogenic factor 1 (Homo sapiens), sequence (Q13285 whole entry, looked up, the tested form may be a part): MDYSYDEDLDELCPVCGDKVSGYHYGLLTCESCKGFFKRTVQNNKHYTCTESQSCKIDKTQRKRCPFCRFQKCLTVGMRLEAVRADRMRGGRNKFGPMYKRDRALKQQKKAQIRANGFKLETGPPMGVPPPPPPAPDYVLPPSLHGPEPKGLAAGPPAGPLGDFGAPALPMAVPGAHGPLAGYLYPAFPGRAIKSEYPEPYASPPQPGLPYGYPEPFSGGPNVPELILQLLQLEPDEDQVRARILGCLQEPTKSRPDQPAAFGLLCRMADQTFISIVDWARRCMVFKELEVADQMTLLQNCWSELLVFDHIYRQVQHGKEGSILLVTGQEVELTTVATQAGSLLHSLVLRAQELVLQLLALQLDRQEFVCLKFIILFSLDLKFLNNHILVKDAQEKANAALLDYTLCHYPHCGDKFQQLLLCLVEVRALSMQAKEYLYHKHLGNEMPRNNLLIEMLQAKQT

Row | SMILES | activation
1 | CCCCOC(=O)c1ccc(N2C(=O)CC(N3CCN(C/C=C/c4ccccc4)CC3)C2=O)cc1 (stereo not drawn) | -6.3%
2 | O=C(NCc1ccccn1)c1cc2ccccc2oc1=O | 12.4%
3 | CN(Cc1ccccc1)C(=O)CCNC(=O)Cn1cnc2ccccc2c1=O | -16%
4 | O=C(O)CSCc1nc2ccccc2s1 | 15.5%
5 | COc1ccccc1OCCC(=O)OCC(=O)NC(=O)NC(C)(C)C | 8.8%
6 | CCOc1ccc2nc(NCCNS(=O)(=O)c3ccccc3)c(C#N)cc2c1 | 9.2%
7 | CCc1ccccc1N(CC(=O)NCCSCc1ccco1)S(C)(=O)=O | 4.6%
8 | CCOC(=O)c1cccc(NC(=O)CN(c2ccc(C)cc2)S(=O)(=O)c2c(C)noc2C)c1 | -5.1%
9 | COc1cccc(N(CC(=O)Nc2cccc(N(C)S(C)(=O)=O)c2)S(C)(=O)=O)c1 | 1.3%
10 | c1ccc(CSc2nnc(-c3ccco3)c(-c3ccco3)n2)cc1 | 0.5%
11 | O=C(C1CCC(C(=O)N2CCCC2)CC1)N1CCCC1 (stereo not drawn) | -2.5%
12 | CCOc1cc(C(=O)Nc2ncccn2)cc(OCC)c1OCC | -1.3%
13 | CCOC(=O)CSc1nnc(CNC(=O)c2ccco2)n1-c1ccc(F)cc1 | 3.4%
14 | Cc1cc(NC(=O)c2cc(-c3cccs3)on2)nn1Cc1ccc(Cl)cc1 | -2.6%
15 | CCCn1c(O)c(CN2CCCC(C)C2)c(C)c(C#N)c1=O (stereo not drawn) | -4.9%
16 | O=C(Nc1ccc(NC(=O)c2cccs2)cn1)c1ccco1 | 73.3% (active)
17 | COc1cc(C2C(C(=O)c3ccc(C)o3)=C(O)C(=O)N2CCc2ccccc2)ccc1O (stereo not drawn) | 8.7%
18 | CC(C)C(NC(=O)OCc1ccccc1)C(=O)OCC(=O)N1C(C)CCCC1C (stereo not drawn) | -2.9%
19 | CN1CCN(CC(=O)Nc2sc3c(c2C#N)CCC(C(C)(C)C)C3)CC1 (stereo not drawn) | 17.2%
20 | CC(=O)c1cc(C#N)c(SCC(=O)C(C)(C)C)nc1C | 57.1% (active)
21 | Cc1ccsc1-c1nc(CSCC(=O)NCCN2CCCC2)c(C)o1 | 3.6%
22 | CC(C)NC(=O)CCCn1c(=S)[nH]c2cc3c(cc2c1=O)OCO3 | 2.9%
23 | COc1ccc(S(=O)(=O)N2CCCC2)c(C)c1C | -8.5%
24 | CCC1=C/C(=C\c2ccc3c(c2)OCO3)C(=O)S1 | 0.1%
25 | Cc1ccc(Cn2ccc(NC(=O)C3C4CCC(C4)C3C(=O)O)n2)cc1 (stereo not drawn) | 3.1%
26 | CCCC(=O)Nc1cccc(-c2cn3ccsc3n2)c1 | 45.8%

Row | SMILES | activation
27 | COc1ccc(NC(=O)C2CCCN(S(=O)(=O)c3cccc4cccnc34)C2)cc1 (stereo not drawn) | 5.1%
28 | COc1ccc(CC(=O)Nc2ccc(-c3nnc(-c4ccc(C)cc4)o3)cc2)cc1 | -47.6%
29 | N#Cc1c(NC(=O)CCCN2C(=O)c3ccccc3C2=O)oc(-c2ccccc2)c1-c1ccccc1 | 12.7%
30 | CCc1nnc(NC(=O)c2c(O)c3c([nH]c2=O)CCCC3)s1 | 29.1%
31 | O=C(O)CCC(=O)N(Cc1ccco1)c1nc(-c2ccccc2)cs1 | 9.9%
32 | CCOc1cccc(NC(=O)C2CCCN(S(=O)(=O)c3ccc(OC)cc3)C2)c1 (stereo not drawn) | 0.1%
33 | CCOC(=O)c1c(C)[nH]c(C(=O)COc2ccc3c(c2)OCO3)c1C | 28.5%
34 | CCN(CC)c1ccc(C(=O)OCC(=O)c2ccco2)cc1 | 53.6% (active)
35 | COC(=O)c1ccc(NC(=O)c2ccco2)cc1 | 85.3% (active)
36 | Clc1cccc(Cl)c1Cn1nnc(-c2cccs2)n1 | 50.8% (active)
37 | CC(C)COC(=O)c1ccc(NC(=O)C2C3C=CC(C3)C2C(=O)O)cc1 (stereo not drawn) | 63.7% (active)
38 | CC(Cc1cccs1)NC(=O)NC1CCCCC1 (stereo not drawn) | 41.1%
39 | Cc1cccc(NC(=O)COc2ccccc2C)n1 | -19.2%
40 | CCOC(=O)c1cc(NC(=O)c2cccnc2)cc(C(=O)OCC)c1 | -4.7%
41 | N#C/C=C1\Sc2ccccc2C(=O)N1CC(=O)N1CCN(S(=O)(=O)c2ccccc2)CC1 | 53.6% (active)
42 | O=C(c1cc(-c2ccccc2O)on1)N1CCCC1 | 20.3%
43 | c1ccc(-c2nnc3n2NC(c2ccc4c(c2)OCO4)S3)cc1 (stereo not drawn) | -14.9%
44 | O=S(=O)(Nc1ccc2nc(-c3ccco3)[nH]c2c1)c1ccccc1 | 53.5% (active)
45 | CCc1nnc(NC(=O)CSc2nnc(COc3ccc(C#N)cc3)n2-c2ccccc2)s1 | 0.6%
46 | N#Cc1nc(COc2ccc(-c3ccccc3)cc2)oc1NCc1cccnc1 | -9.1%
47 | COC(=O)C(NC(C)=O)(Nc1nc2c(s1)CCCC2)C(F)(F)F (stereo not drawn) | -0.1%
48 | CCOC(=O)C1Cn2c(nc3c(c2=O)C(C)(CC)Cc2ccccc2-3)S1 (stereo not drawn) | -8.9%
49 | CN(c1ccc(C(=O)NCCC2=CCCCC2)cc1)S(C)(=O)=O | 55.4% (active)
50 | Cc1ccc(-c2noc(CCC(N)=O)n2)cc1 | 9.8%
51 | CC(C)C(=O)Nc1cccc(C(=O)Nc2ccc3c(c2)OCO3)c1 | 55% (active)
52 | CCCCCCOC(=O)NCC(O)c1ccccc1 (stereo not drawn) | 52.5% (active)

Row | SMILES | activation
53 | CCc1nnc(NC(=O)CSc2nnc(Cc3ccccc3)n2-c2ccc(OC)cc2)s1 | -17.5%
54 | COC(=O)c1sccc1NC(=O)c1csc2c1CCCC2 | -11.7%
55 | COc1ccc(CC(=O)Nc2ccc(-c3nnc(-c4ccccc4)o3)cc2)cc1 | -59.5%
56 | O=c1cc(Cn2nnc(-c3ccc(Cl)cc3)n2)nc2sccn12 | -5.8%
57 | Cn1c(CC(=O)Nc2ccccc2)nnc1SCC(=O)c1ccccc1 | 4.4%
58 | Cn1c2c(c(=O)n(C)c1=O)C(c1ccc(O)cc1)Nc1ccccc1O2 (stereo not drawn) | -0.7%
59 | CC(Sc1sc(=S)sc1SC(C)C(=O)O)C(=O)O (stereo not drawn) | -6.9%
60 | COC(=O)[C@H](C(C)C)n1c(C)c(C(C)=O)c(C(C)=O)c1C | 5.7%
61 | CCOC(=O)N1CCN(C(=O)C2CCN(S(C)(=O)=O)CC2)CC1 | 10.2%
62 | CC(NC(=O)COc1ccccc1)C(=O)NC1=NCCS1 (stereo not drawn) | -0.2%
63 | C=CCn1c(C)cc(C(=O)CN2C(=O)c3ccccc3C2=O)c1C | 27.3%
64 | Fc1cc(F)c2nc(N3CCOCC3)sc2c1 | 52.6% (active)
65 | CC(=O)N1CCC(C(=O)Nc2nc(-c3ccccc3)ns2)CC1 | -1.6%
66 | O=C(NCCCN1CCOCC1)c1cc(-c2ccc(Cl)cc2)on1 | -2.4%
67 | CC(C)(C)c1ccc(C(=O)CSc2ncn[nH]2)cc1 | 57.1% (active)
68 | COc1cc(NS(=O)(=O)c2ccccc2)ccc1-n1nc(C)cc1C | -10.6%
69 | CCc1nc(Nc2ccc3nccnc3c2)c2oc3ccccc3c2n1 | 50.3% (active)
70 | O=C(Nc1ccc2c(c1)OCCO2)c1ccncc1 | 20.3%
71 | COc1ccc(S(=O)(=O)N2CCCC(C(=O)Nc3ccc(NC(=O)c4ccccn4)cc3)C2)cc1 (stereo not drawn) | 63.3% (active)
72 | Cc1ccc(S(=O)(=O)N2CCC(N3CCCCCC3)CC2)cc1 | 10.8%
73 | c1ccc(Nc2nc(-c3ccncc3)cs2)nc1 | 36.9%
74 | O=C(Nc1ccc(-c2nnc(-c3ccccc3)o2)cc1)c1ccc(Br)o1 | 10.9%
75 | COc1ccc2c(c1)CCc1c(C(=O)N3CCc4ccccc4C3)noc1-2 | 2.4%
76 | O=C(Cn1cnc2c(cnn2-c2ccc(F)cc2)c1=O)NCCc1ccccc1 | -19.4%
77 | C=CCn1c(CC(=O)Nc2cccc(OC)c2)nnc1SCC(=O)NC1CCCCC1 | 12.8%
78 | Cc1occc1C(=O)Nc1nnc(-c2ccncc2)s1 | 20.4%

Row | SMILES | activation
79 | COc1ccc(NC(=O)c2c(C)oc3c2CCCC3)cc1 | 26.5%
80 | O=C(NC1=NCCS1)c1ccc(Cl)s1 | 66.2% (active)
81 | COc1ccc(C(=O)Nc2ccc(S(=O)(=O)Nc3onc(C)c3C)cc2)cc1OC | -3.3%
82 | CCn1c(COc2ccc(OC)cc2)nnc1SCC(=O)Nc1cc(OC)ccc1OC | -13.5%
83 | CCCc1[nH]nc2c1C(c1c(C)nn(-c3ccccc3)c1Cl)C(C#N)=C(N)O2 (stereo not drawn) | 6.3%
84 | Cc1cccc(C)c1NC(=O)N1CC=C(n2c(=O)[nH]c3ccccc32)CC1 | -7.6%
85 | COC(=O)c1sc(NC(=O)c2csc3c2CCCC3)nc1C | 50.9% (active)
86 | Cc1ccc(C(c2nnnn2CS(=O)(=O)c2ccc(C)cc2)N2CCC(C(N)=O)CC2)cc1 (stereo not drawn) | -4.8%
87 | Cc1cc(C)nc(NC(=O)Nc2ccccc2C(F)(F)F)n1 | 14.8%
88 | Cc1ccc(S(=O)(=O)NCc2cn3ccsc3n2)c(C)c1 | -0.8%
89 | COc1ccc(NC(=O)CSc2nnc(-c3cccs3)n2Cc2ccco2)cc1OC | -6%
90 | CCN(CC)C(=O)CCC(=O)Nc1ccc(C(=O)OC)cc1 | -4.8%
91 | Cc1cccc(N2CCN(Cc3c(C)n(C)n(-c4ccccc4)c3=O)CC2)c1C | 15.3%
92 | O=C(Cn1nnc(-c2ccccc2)n1)NCc1ccccc1 | 8.3%
93 | O=C(CCS(=O)(=O)c1ccccc1)Nc1nc2c(s1)CCCC2 | 3.8%
94 | NC(=O)COc1ccc2c3c(c(=O)oc2c1)CCCCC3 | -7.8%
95 | Clc1ccc(Cc2nnc(-c3cccs3)o2)cc1 | 59.5% (active)
96 | COc1ccc(CNC(=O)c2c(C)cc(=O)oc2C)cc1OC | 7.4%
97 | N#Cc1nc(Cc2ccccc2)oc1NCCc1ccccc1 | 63.4% (active)
98 | COc1ccc(-c2nc(-c3ccccc3)no2)c(OC)c1 | -82.9%
99 | Nc1ccc(-c2nnc(-c3ccc(-c4ccccc4)cc3)o2)cc1 | 55.2% (active)
100 | O=C(NCc1ccccc1)C1C(=O)N(Cc2ccccc2)C(=O)C1C1(O)CCCC1 (stereo not drawn) | -4.5%
101 | CCOC(=O)c1cnc(SCC(=O)NCc2ccco2)nc1N | 19.1%
102 | Cc1cc(C)cc(N(CC(=O)NCC2CCCO2)S(=O)(=O)c2c(C)noc2C)c1 (stereo not drawn) | -8.7%
103 | Cc1cccc(-c2noc(-c3ccc(F)cc3)n2)c1 | 77.6% (active)
